Compound activity (PubChem)
Shown are actives, neighbours in structure and some others; about 5.9% of the full set was active somewhere.
PTK2B oligo ant – antagonists of Pyk2 self-association, primary screen, Q293 cells, FERM NanoBiT luminescence, HTS. 99,000 tested, 0.83% active. AID 1347419, 2020. z-score (the deposit names both 25 µM and 10 µM). hits give low values;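 active means Z-score of -3 or lower, scaled per plate to the spread of control and sample wells; inactive means z-score above -3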;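 further: negative z-score means lost luminescence so less FERM oligomerization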
Cav3 T inh – Cav3.2 calcium influx blockers – cell-based, Fluo-4 calcium fluorescence, FDSS, MLSMR library, primary screen; Cav3.2-expressing cells; hits give low values; Voltage-dependent T-type calcium channel subunit alpha-1H (Homo sapiens), O95180; 100,000 tested, 4% active; AID 449739, 2010; B-score at 10 µM;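 active means single-dose well whose peak fluorescence ratio is a statistical outlier from its plate by either plate-standardised score or position-corrected B-score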
Target sequence (O95180 whole entry, looked up): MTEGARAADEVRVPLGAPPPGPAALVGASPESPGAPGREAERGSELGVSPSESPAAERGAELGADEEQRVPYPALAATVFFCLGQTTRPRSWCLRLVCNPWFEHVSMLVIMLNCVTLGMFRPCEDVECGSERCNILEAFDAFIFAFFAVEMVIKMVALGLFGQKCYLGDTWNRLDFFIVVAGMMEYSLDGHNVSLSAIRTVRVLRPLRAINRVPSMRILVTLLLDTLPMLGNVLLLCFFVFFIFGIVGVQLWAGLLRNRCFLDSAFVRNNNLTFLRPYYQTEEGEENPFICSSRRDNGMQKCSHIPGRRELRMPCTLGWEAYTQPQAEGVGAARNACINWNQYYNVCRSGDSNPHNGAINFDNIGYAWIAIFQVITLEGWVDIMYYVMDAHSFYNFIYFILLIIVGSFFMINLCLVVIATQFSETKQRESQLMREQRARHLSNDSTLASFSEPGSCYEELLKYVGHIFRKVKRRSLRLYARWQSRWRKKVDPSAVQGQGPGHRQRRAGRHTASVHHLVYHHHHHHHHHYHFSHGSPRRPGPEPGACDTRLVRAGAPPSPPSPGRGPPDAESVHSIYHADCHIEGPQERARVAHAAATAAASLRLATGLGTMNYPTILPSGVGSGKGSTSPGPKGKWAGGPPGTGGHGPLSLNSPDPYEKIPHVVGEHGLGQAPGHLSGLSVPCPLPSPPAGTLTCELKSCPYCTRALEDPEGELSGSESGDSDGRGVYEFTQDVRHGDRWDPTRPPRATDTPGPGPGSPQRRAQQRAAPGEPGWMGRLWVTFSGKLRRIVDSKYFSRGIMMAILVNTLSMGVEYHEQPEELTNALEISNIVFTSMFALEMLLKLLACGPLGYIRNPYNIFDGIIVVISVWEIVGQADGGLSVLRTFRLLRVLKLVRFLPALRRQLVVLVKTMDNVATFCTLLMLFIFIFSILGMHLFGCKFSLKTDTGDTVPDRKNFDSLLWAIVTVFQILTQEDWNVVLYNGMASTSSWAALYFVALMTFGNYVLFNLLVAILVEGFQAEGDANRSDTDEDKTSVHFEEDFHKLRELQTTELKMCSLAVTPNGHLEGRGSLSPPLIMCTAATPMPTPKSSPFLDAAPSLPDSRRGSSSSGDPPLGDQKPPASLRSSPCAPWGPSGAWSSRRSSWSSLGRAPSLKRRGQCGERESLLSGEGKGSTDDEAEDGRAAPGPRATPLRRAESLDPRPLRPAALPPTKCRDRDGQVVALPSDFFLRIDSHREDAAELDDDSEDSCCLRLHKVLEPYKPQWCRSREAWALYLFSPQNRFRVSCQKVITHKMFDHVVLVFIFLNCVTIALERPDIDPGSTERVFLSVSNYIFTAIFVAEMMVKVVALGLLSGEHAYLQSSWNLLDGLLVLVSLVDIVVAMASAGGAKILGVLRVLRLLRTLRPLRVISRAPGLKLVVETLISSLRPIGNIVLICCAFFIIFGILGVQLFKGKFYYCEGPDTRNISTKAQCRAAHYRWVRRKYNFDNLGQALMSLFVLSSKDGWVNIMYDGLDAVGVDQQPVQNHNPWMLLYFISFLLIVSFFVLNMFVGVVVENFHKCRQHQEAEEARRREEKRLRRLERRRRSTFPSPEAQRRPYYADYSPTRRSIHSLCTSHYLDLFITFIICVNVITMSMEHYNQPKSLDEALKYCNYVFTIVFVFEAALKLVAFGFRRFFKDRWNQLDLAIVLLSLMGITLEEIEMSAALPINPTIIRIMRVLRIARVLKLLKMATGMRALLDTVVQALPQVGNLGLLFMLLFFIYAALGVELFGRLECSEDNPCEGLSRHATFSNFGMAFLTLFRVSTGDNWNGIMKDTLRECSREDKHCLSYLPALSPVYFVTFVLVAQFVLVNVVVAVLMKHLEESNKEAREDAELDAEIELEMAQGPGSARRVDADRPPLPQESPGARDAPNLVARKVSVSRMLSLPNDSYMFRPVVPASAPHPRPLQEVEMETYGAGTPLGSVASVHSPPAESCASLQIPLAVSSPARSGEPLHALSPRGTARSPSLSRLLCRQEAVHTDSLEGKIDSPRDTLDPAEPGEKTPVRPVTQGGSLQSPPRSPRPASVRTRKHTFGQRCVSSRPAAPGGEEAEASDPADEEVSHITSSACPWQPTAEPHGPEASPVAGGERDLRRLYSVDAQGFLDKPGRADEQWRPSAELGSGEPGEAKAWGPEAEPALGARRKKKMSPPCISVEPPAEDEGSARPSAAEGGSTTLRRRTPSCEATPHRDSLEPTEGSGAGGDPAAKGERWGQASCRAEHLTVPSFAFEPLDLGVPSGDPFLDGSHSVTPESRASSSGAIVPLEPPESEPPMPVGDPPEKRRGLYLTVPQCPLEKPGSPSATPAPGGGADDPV
Measles CPE – compounds protecting cells from measles virus cytopathic effect, primary screen, measles RdRp inhibitor project, single point, MLSMR library, absorbance | 140,000 tested, 1.5% active | protection (pct of control), % at 4 µM | Measles virus-infected cells, CPE protection; in the data active means protection mostly above about 24%, no sharp cut-off; inactive means mostly below about 26%
HIV Rev-RRE inh – HIV-1 Rev-RRE binding inhibitors, primary screen, biochemical, FRET, protein-RNA interaction. Rev peptide-RRE RNA binding. AID 704, 2007. P05866. inhibition, % at 8 µM. 97,000 tested, 0.79% active;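 active means inhibition above the screen-wide mean plus 3 SD, cut at about 35% in these data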;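 further: 0% = median DMSO wells and 100% = median Neomycin B control wells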
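Test system – labelled RRE RNA duplex and labelled Rev peptide · Signal – fluorescein-to-Cy5 FRET, 480 nm excitation · Evaluation – % inhibition of FRET ratio versus controls · Benchmarks – DMSO low control, neomycin B high control · Incubation – 5 min RNA-compound premix plus 15 min binding step, 25 °C · Medium – HEPES pH 7.5 salt buffer with EDTA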
DAT uptake mod – changed hDAT dopamine uptake under cocaine IC80, either direction, primary screen, cocaine antagonist project, cell-based, LLC-PK1 hDAT, [14C]-dopamine uptake, MLSMR; LLC-PK1 hDAT cells, [14C]-dopamine uptake with cocaine IC80; actives deviate in either direction; B-score at 10 µM; 110,000 tested, 1.3% active;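 active means Z score or B-score, a plate-position-corrected score, falls beyond the plate's 99.7% confidence bounds, in either direction; inactive means both scores lie inside the 99.7% bounds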;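 further: scored against the spread of the other compound wells on the same plate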
Phagocyt inh – inhibitors of macrophage phagocytosis, primary screen, imaging, J774A.1 cells, IgG beads | J774A.1 macrophage IgG-bead phagocytosis | inhibition, % at 5 µM | 110,000 tested, 0.07% active | AID 1029, 2008;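 active means inhibition above the mean of the plate negative controls plus 5 SD, cut at about 13% in these data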;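 further: phagocytic index as fraction of beads internalized from green versus red external bead signal; plate controls were DMSO negative control for no effect and cytochalasin-D positive control for full effect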
The depositor's hits bear a star; nt = no result shown; [ ] = dose if it differs, or a comment.

SMILES | PTK2B oligo ant | Cav3 T inh | Measles CPE | HIV Rev-RRE inh | DAT uptake mod | Phagocyt inh
O=C(Nc1ccccc1-c1nnc(SCc2ccc(Cl)cc2)o1)c1ccccc1 | -0.71 | -4.24* | 21.2 | 6.8 | -1.12 | -0.2
COc1ccc(Cn2nnnc2C(c2cccs2)N2CCSCC2)cc1 (stereo not given) | -0.4 | -2.17 | 11.3 | 6.1 | 0.158 | 3.0
COc1ccc(NC(=O)c2ccc3snnc3c2)cc1 | 0.02 | -1.12 | 19.6 | 2.3 | -2.91* | nt
O=C(CSCC(=O)N1CCCCC1)Nc1nc(-c2ccccc2)c(-c2ccccc2)s1 | nt | -2.83 | 9.0 | nt | -0.215 | nt
CCNC(=S)Nc1ccc(Oc2ccccc2)cc1 | -0.75 | -0.0734 | nt | 1.1 | -2.75* | nt
CCOC(=O)CSc1nnc(CNc2ccc(Cl)cc2)n1-c1ccccc1 | -0.48 | -1.8 | 29.0 | nt | 0.163 | 0.5
O=S(=O)(c1ccccc1)c1nc(Nc2ccccc2N2CCOCC2)sc1Cl | -0.64 | -5.32* | 3.6 | 14.1 | 1.93 | 0.9
O=C(c1ccco1)N1CCN(C(=O)c2cc(-c3ccncc3)nc3ccc(Br)cc23)CC1 | -0.15 | 1.26 | nt | 5.3 | -2.68* | nt
CCNC(=O)Cn1cc(C#N)c2ccccc21 | 0.07 | 1.04 | 5.8 | 8.0 | -0.944 | nt
CC(C)c1ccc(C2C3=C(CC(C)(C)CC3=O)NC3=C2C(=O)c2ccccc23)cc1 (stereo not given) | -3.03* | -2.23 | 12.5 | 7.0 | 0.308 | -5.8
Cc1ccc2nc(Cl)c(CN(Cc3cccs3)C(=O)C3CC3)cc2c1 | -3 | -2.08 | 37.4* | 3.6 | 0.91 | -0.2
CCn1c(SCC(=O)N/N=C/c2ccc(O)c(OC)c2)nc2ccccc21 | nt | nt | 23.9 | nt | nt | 1.2
O=C(Nc1nc2ccc(Cl)cc2s1)[C@@H]1CCCN1C(=O)c1cccs1 | -0.89 | nt | 10.6 | nt | nt | -5.4
CC12CCC(C(=O)Nc3ccccc3Cl)(C(Br)C1=O)C2(C)C (stereo not given) | nt | nt | 36.3* | nt | nt | -1.1
COc1cc(/C=N/c2oc(-c3ccccc3)cc2C#N)ccc1O | 0.08 | -0.422 | 10.1 | 39.8* | 1.87 | -0.3
CCOCCCNC(=O)C(c1ccc(C)cc1)N(Cc1cccs1)C(=O)CNC(C)=O (stereo not given) | nt | nt | 5.5 | nt | nt | -12.9
Cc1ccc(NC(=O)c2cc3c(s2)CCC3)cc1S(=O)(=O)N1CCOCC1 | -3.25* | 0.249 | 20.4 | 8.3 | 0.192 | -1.4
CC1(c2nnc(-c3ccccc3)o2)CC(c2ccc([N+](=O)[O-])cc2)=NO1 (stereo not given) | nt | -1.62 | nt | nt | -0.797 | nt
COc1ccc(CCNC(=O)c2cc(-c3ccccc3O)n[nH]2)cc1OC | -0.45 | -1.33 | 5.5 | 4.6 | -9.55* | -2.0
COc1ccc(-c2[nH]c3ccccc3c2SCCNC(=O)c2ccccc2)cc1 | nt | nt | 32.4* | nt | nt | nt
CC(CCc1ccco1)NC(=O)c1cc2c(-c3ccccc3F)nn(C)c2s1 (stereo not given) | nt | -2.66 | 18.3 | 0.2 | 2.93* | -0.2
COC(=O)c1sccc1NC(=O)Nc1ccc(Cl)c(Cl)c1 | 0.05 | 0.557 | 8.6 | 8.0 | -7.91* | -0.1
CC(C)n1c(C(=O)OCC(=O)NCc2ccc3c(c2)OCO3)cc2sccc21 | -1.36 | -3.26* | 2.8 | 17.2 | 1.27 | 1.5
C=C1CCN([C@H](C(=O)NCc2ccco2)C(C)C)S(=O)(=O)c2ccccc21 | nt | 0.465 | nt | nt | 0.961 | nt
O=C(Nc1ccc2c(c1)OCO2)N1CCOCC1 | 0.33 | -0.00208 | 7.3 | 6.2 | -0.474 | 6.0
SMILES | PTK2B oligo ant | Cav3 T inh | Measles CPE | HIV Rev-RRE inh | DAT uptake mod | Phagocyt inh
CCOC(=O)c1c(-c2ccccc2)csc1/N=C/C1C(=O)CCCC1=O | nt | nt | 53.0* | nt | nt | -2.7
CC(C)(C)N1[C@@H](CC(=O)O)c2cc(C(F)(F)F)ccc2S1(=O)=O | nt | 2.35 | nt | nt | -0.0814 | nt
CC(=O)Nc1cccc(NC(=O)CSc2ncc(-c3ccc(Cl)cc3)n2Cc2ccco2)c1 | -3.72* | -3.76* | 13.4 | 2.0 | -0.0518 | -0.3
CCCCn1nnnc1SCC(=O)Nc1sc2c(c1C#N)CCCC2 | 0.35 | -1.76 | 17.4 | 8.8 | 1.18 | -0.5
COc1ccc(OCCn2nnc(-c3ccc(Cl)cc3)n2)cc1 | nt | nt | 9.7 | nt | nt | 0.1
CC1CCN(c2nc(-c3ccccc3O)nc3ccccc23)CC1 | 0.09 | -1.1 | 38.1* | 16.2 | -0.00856 | nt
O=C(CSc1nnc(-c2cccnc2)s1)Nc1ccc(C(=O)O)cc1 | nt | nt | 10.8 | nt | nt | 1.2
Cc1ccc(S(=O)(=O)N(CC(=O)N/N=C/c2ccco2)c2cc(Cl)cc(Cl)c2)cc1 | nt | nt | 23.0 | nt | nt | -5.3
CS(=O)(=O)N1CCN(c2ccc(Cl)cc2[N+](=O)[O-])CC1 | nt | nt | 19.3 | nt | nt | -9.0
Cc1ccccc1NC(=S)NCCC(c1ccccc1)c1ccccc1 | -0.47 | -4.36* | 6.1 | -3.9 | 1.56 | 2.6
O=c1c(-c2ccc(O)cc2)coc2cc(OC3OC(CO)C(O)C(O)C3O)ccc12 (stereo not given) | nt | -0.0959 | 8.9 | nt | -0.921 | nt
CC(C)OC(=O)NCCOC(=O)Nc1ccc(Cl)c(Cl)c1 | 1.23 | -6.96* | 11.9 | 18.9 | 1.5 | nt
Cc1ccccc1NC(=S)NC(=O)CCc1ccccc1 | -0.01 | -4* | 4.5 | -3.1 | 1.85 | nt
COc1ccc(F)cc1CN1CCN(c2cc(C)nc3c4c(C)cc(C)nc4nn23)CC1 | nt | -7.75* | 3.4 | 7.9 | 2.29 | -2.4
COC(=O)CN1C(=O)S/C(=C/c2ccc(N3CCCCC3)o2)C1=O | -0.35 | -7.93* | 5.7 | 140.1*[fluorescence artefact?] | -0.193 | nt
COC(=O)[C@H]1[C@@H](C)N(Cc2ccccc2)C(=O)N[C@H]1c1ccccc1 | nt | 0.462 | nt | nt | -0.129 | nt
O=C(O)c1ccccc1C(=O)N1CCN(c2ccccc2)CC1 | 0.04 | nt | 45.2* | 9.1 | 0.129 | 0.9
Cc1ccc(-c2noc(CCC(=O)NCCN3CCc4ccccc4C3)n2)cc1 | 0.66 | -7.06* | 7.8 | 8.7 | 0.214 | -2.1
